Results from ChEMBL document CHEMBL1157729, “Structure-activity relationship and mechanism of action studies of manzamine analogues for the control of neuroinflammation and cerebral infections” (J Med Chem, 2010).
Converted amounts (≈) assume the structure as drawn.

Columns and labels:
Plasmodium falciparum [1] = assay: Antiplasmodial activity against chloroquine-sensitive Plasmodium falciparum D6 after 72 hrs by LDH assay; format: functional, organism-based
Vero = assay: Cytotoxicity against african green monkey Vero cells up to 4.6 ug/mL after 48 hrs by neutral red assay; format: cell-based; settings: chlorocebus sabaeus
Outline: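 Vero cells were seeded at 25,000 cells/well and incubated for 24 h, then exposed to serially diluted samples for 48 h. Viable cells were counted by Neutral Red assay, with doxorubicin as positive control. IC50 was taken from dose-response curves.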

[2] = system: Mycobacterium tuberculosis; assay: Antimycobacterial activity against Mycobacterium tuberculosis H37Rv; format: functional, organism-based
[3] = system: Mycobacterium intracellulare; assay: Antimycobacterial activity against Mycobacterium intracellular ATCC 23068; format: functional, organism-based
Outline: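 Modified Franzblau method; samples serially diluted in 20% DMSO/saline, tested in duplicate; inoculum set by OD630; fluorescence read at 544ex/590em before and after incubation; ciprofloxacin drug control.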

Candida albicans = assay: Antifungal activity against Candida albicans ATCC 90028; format: functional, organism-based
Outline: (§1)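 Broth microdilution per modified CLSI method; samples serially diluted in 20% DMSO/saline, tested in duplicate; inocula set by OD630 of suspensions in incubation broth; growth read at 630 nm before and after incubation; amphotericin B drug control.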

Cryptococcus neoformans = assay: Antifungal activity against Cryptococcus neoformans ATCC 90113; format: functional, organism-based; outline: as §1
Plasmodium falciparum [4] = assay: Antiplasmodial activity against chloroquine-resistant Plasmodium falciparum W2 after 72 hrs by LDH assay; format: functional, organism-based
[5] = Antineuroinflammatory activity in LPS-stimulated rat neonatal microglia assessed as inhibition of PMA-induced TXB2 production preincubated 15 mins prior to PMA challenge measured after 70 mins; format: functional, cell-based
[6] = Antineuroinflammatory activity in LPS-stimulated rat neonatal microglia assessed as drug level causing 50% PMA-induced LDH release preincubated 15 mins prior to PMA challenge measured after 70 mins; format: functional
Outline: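 Neonatal rat microglia (2 × 10^5/well) primed with E. coli LPS 0.3 ng/mL for 17 h at 35.9 °C, washed with HBSS, given compound (0.01–10 μM) or DMSO 15 min, then PMA 1 μM; LDH read spectrophotometrically after 70 min; LDH50 relative to Triton X-100 (0.1%) release; duplicates.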

[7] = Antineuroinflammatory activity in LPS-stimulated rat neonatal microglia assessed as inhibition of PMA-induced superoxide anion production preincubated 15 mins prior to PMA challenge measured after 70 mins; format: functional, cell-based
[8] = Plasmodium falciparum, D6, 72 h, read-out: IC50
[9] = Plasmodium falciparum, W2, 72 h, read-out: IC50

Row | Structure (SMILES) | IC50 (Plasmodium falciparum [1]) | Activity (Vero) | MIC [2] [µg/mL] | IC50 [3] [µg/mL] | IC50 (Candida albicans) [µg/mL] | IC50 (Cryptococcus neoformans) [µg/mL] | IC50 (Plasmodium falciparum [4]) | IC50 (Plasmodium falciparum [1]; [8]) [µg/mL] | IC50 (Plasmodium falciparum [4]; [9]) [µg/mL] | IC50 [5] [µM] | Activity [6] [µM] | IC50 [7] [µM]
1 | COc1cccc(/C=C2/CCN3[C@@H](CCC2=O)C[C@]24CN5CCCC/C=C\CC[C@](O)(C=C(c6nccc7c6[nH]c6c(O)cccc67)[C@@H]2CC5)[C@H]34)c1 | Not Active | Non-toxic | > 64 | > 20 | > 20 | > 20 | Not Active | – | – | – | – | –
2 | C1=C(c2nccc3c2[nH]c2ccccc23)[C@@H]2CCN3CCCC/C=C\C/C=C/1[C@@H]1N4CCCC/C=C\[C@H]4C[C@@]12C3 [DEHYDROMANZAMINE A] | – | – | 46 (≈ 86.7 µM) | 0.4 (≈ 0.754 µM) | 9.5 (≈ 17.9 µM) | 4.5 (≈ 8.48 µM) | – | 0.12 (≈ 0.226 µM) | 2.2 (≈ 4.14 µM) | – | – | –
3 | O=[N+]([O-])c1cccc2c1[nH]c1c(C3=C[C@@]4(O)CC/C=C\CCCCN5CC[C@@H]3[C@]3(C[C@@H]6/C=C\CCCCN6[C@H]34)C5)nccc12 [8-NITROMANZAMINE A] | – | Non-toxic | – | 0.25 (≈ 0.421 µM) | > 20 | 4 (≈ 6.74 µM) | – | 0.31 (≈ 0.522 µM) | 0.41 (≈ 0.691 µM) | – | – | –
4 | CO[C@H]1/C=C/O[C@@]2(C)Oc3c(C)c(O)c4c(O)c(c(/C=N/N5CCN(C)CC5)c(O)c4c3C2=O)NC(=O)/C(C)=C\C=C\[C@H](C)[C@H](O)[C@@H](C)[C@@H](O)[C@@H](C)[C@H](OC(C)=O)[C@@H]1C [RIFAMPIN] | – | – | 0.09 (≈ 0.109 µM) | – | – | – | – | – | – | – | – | –
5 | C[C@@H]1[C@H](O)[C@@H](C)/C=C/C=C/C=C/C=C/C=C/C=C/C=C/[C@H](O[C@@H]2O[C@H](C)[C@@H](O)[C@H](N)[C@@H]2O)C[C@@H]2O[C@](O)(C[C@@H](O)C[C@@H](O)[C@H](O)CC[C@@H](O)C[C@@H](O)CC(=O)O[C@H]1C)C[C@H](O)[C@H]2C(=O)O [AMPHOTERICIN B] | – | – | – | – | 0.2 (≈ 0.216 µM) | – | – | – | – | – | – | –
6 | COc1ccc(/C=C2/CCN3[C@@H](CCC2=O)C[C@]24CN5CCCC/C=C\CC[C@](O)(C=C(c6nccc7c6[nH]c6c(O)cccc67)[C@@H]2CC5)[C@H]34)cc1OC | Not Active | Non-toxic | > 64 | > 20 | > 20 | > 20 | Not Active | – | – | – | – | –
7 | CN1CCc2c([nH]c3ccccc23)C1C1=C[C@@]2(O)CC/C=C\CCCCN3CC[C@@H]1[C@]1(C[C@@H]4/C=C\CCCCN4[C@H]12)C3 (some centres not stated) | – | Non-toxic | > 64 | 0.7 (≈ 1.23 µM) | > 20 | 6 (≈ 10.6 µM) | – | 0.31 (≈ 0.547 µM) | 0.44 (≈ 0.776 µM) | 12.2 | 8 | > 10
8 | N/N=C1/CCCN2[C@@H](CC1)C[C@]13CN4CCCC/C=C\CC[C@](O)(C=C(c5nccc6c5[nH]c5c(O)cccc56)[C@@H]1CC4)[C@H]23 | – | Non-toxic | 1.9 (≈ 3.19 µM) | 0.09 (≈ 0.151 µM) | > 20 | 1 (≈ 1.68 µM) | – | – | 0.038 (≈ 0.0639 µM) | – | – | –
9 | Cn1c2ccccc2c2ccnc(C3=C[C@@]4(O)CC/C=C\CCCCN5CC[C@@H]3[C@]3(C[C@@H]6/C=C\CCCCN6[C@H]34)C5)c21 [9-N-METHYLMANZAMINE A] | – | Non-toxic | > 64 | > 20 | > 20 | > 20 | – | 1.9 (≈ 3.38 µM) | 1 (≈ 1.78 µM) | > 10 | >10 | > 10
10 | COC(=O)CCCCn1c2ccccc2c2ccnc(C3=C[C@@]4(O)CC/C=C\CCCCN5CC[C@@H]3[C@]3(C[C@@H]6/C=C\C(=O)CCCN6[C@H]34)C5)c21 | – | Non-toxic | – | 20 (≈ 29.5 µM) | > 20 | 15 (≈ 22.2 µM) | – | 2 (≈ 2.95 µM) | 2 (≈ 2.95 µM) | – | – | –
11 | O=C1CC[C@H]2C[C@]34CN5CCCC/C=C\CC[C@](O)(C=C(c6nccc7c6[nH]c6c(O)cccc67)[C@@H]3CC5)[C@@H]4N2CC/C1=C/c1ccc([N+](=O)[O-])cc1 | Not Active | Non-toxic | > 64 | > 20 | > 20 | > 20 | Not Active | – | – | – | – | –
12 | O[C@]12C=C(c3nccc4c3[nH]c3ccccc34)[C@@H]3CCN(CCCC/C=C\CC1)C[C@@]31C[C@@H]3CCCCCCN3[C@H]12 [32,33-DIHYDROMANZAMINE A] | – | – | 66 (≈ 120 µM) | 0.6 (≈ 1.09 µM) | 9.5 (≈ 17.2 µM) | 1.5 (≈ 2.72 µM) | – | – | 1.8 (≈ 3.27 µM) | – | – | –
